Assay results reported in ChEMBL document CHEMBL5316280, “Development of N-(1-Adamantyl)benzamides as Novel Anti-Inflammatory Multitarget Agents Acting as Dual Modulators of the Cannabinoid CB2 Receptor and Fatty Acid Amide Hydrolase” (J Med Chem, 2023).
Active and inactive are the calls of the source. No cut-off for these calls is given here.

Columns and labels:
Cannabinoid receptor 1 [1] = target: T1, Cannabinoid receptor 1 (Homo sapiens, UniProt P21554); test: Agonist activity at human CB1 receptor in CHO cells incubated for 15 mins by plate reader analysis
T1 sequence (P21554 whole entry): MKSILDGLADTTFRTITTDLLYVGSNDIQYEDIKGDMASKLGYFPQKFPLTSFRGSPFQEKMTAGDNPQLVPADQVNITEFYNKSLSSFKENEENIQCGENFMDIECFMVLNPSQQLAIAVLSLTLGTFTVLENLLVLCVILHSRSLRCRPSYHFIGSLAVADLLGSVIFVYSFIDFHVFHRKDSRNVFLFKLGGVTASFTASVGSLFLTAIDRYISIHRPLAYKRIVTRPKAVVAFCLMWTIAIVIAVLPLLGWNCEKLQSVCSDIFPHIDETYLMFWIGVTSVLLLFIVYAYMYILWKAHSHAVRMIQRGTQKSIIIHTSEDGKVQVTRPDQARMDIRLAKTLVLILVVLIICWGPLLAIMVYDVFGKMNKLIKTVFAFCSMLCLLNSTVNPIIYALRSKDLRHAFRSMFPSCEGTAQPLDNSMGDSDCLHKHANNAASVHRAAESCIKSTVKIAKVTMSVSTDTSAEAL

Cannabinoid receptor 2 = Cannabinoid receptor 2 (Homo sapiens, UniProt P34972); test: Agonist activity at human CB2 receptor overexpressed in CHO-K1 cells assessed as cAMP level incubated for 30 mins by luminescence based assay relative to control; format: functional, cell-based; conditions: filed as agonist
Chain of Cannabinoid receptor 2 (P34972 whole entry): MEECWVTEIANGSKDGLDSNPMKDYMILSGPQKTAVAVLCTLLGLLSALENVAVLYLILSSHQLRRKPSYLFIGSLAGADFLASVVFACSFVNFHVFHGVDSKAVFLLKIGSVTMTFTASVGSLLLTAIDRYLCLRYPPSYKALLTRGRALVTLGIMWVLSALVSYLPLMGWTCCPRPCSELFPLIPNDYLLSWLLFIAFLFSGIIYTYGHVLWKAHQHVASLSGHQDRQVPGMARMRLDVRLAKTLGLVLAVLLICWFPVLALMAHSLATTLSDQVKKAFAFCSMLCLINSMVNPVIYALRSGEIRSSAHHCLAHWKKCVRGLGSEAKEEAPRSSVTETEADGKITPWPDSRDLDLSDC
Method in brief: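 CHO-K1 cells overexpressing human CB2R were plated at 30 000 cells/well and held overnight at 37 °C, 5% CO2. Test samples were added as dose–response solutions with NKH-477 to stimulate adenylate cyclase, then incubated 30 min at 37 °C. cAMP was detected by luminescence after cell lysis. Values were normalized to NKH-477 alone as 100% response. Three independent experiments were run in triplicate.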

THP-1 [2] = test: Antiinflammatory activity in human THP-1 monocytes assessed as decrease in IFNgamma level incubated for 24 hrs in presence of […] by ELISA based qRT-PCR analysis; format: functional, cell-based
Method in brief: (§1)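 THP-1 cells were seeded at 1 x 10⁵ cells/ml for 48 h. For macrophages, cells were differentiated with 0.01 µM PMA for 48 h; monocytes received no PMA. Cells were then given 24 h with or without 10 µg/ml LPS, plus ligands alone or with the CB2R inverse agonist JTE907 (10 µM). Cytokines were measured in 5 µL supernatant (from 1 x 10⁴ cells) by ProQuantum immunoassay, read as pg/ml from kit titration curves; n=3.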

THP-1 [3] = test: Antiinflammatory activity in human THP-1 macrophages assessed as decrease in TNFalpha level incubated for 24 hrs by ELISA based qRT-PCR analysis; format: functional, cell-based
Method in brief: as §1

THP-1 [4] = test: Antiinflammatory activity in human THP-1 macrophages assessed as increase in IL-10 level incubated for 24 hrs in presence of […] by ELISA based qRT-PCR analysis; format: functional, cell-based
Method in brief: as §1

THP-1 [5] = test: Antiinflammatory activity in human THP-1 monocytes assessed as increase in IL-10 level incubated for 24 hrs in presence of […] by ELISA based qRT-PCR analysis; format: functional, cell-based
Method in brief: as §1

THP-1 [6] = test: Antiinflammatory activity in human THP-1 monocytes assessed as decrease in IL-1beta level incubated for 24 hrs by ELISA based qRT-PCR analysis; format: functional, cell-based
Method in brief: as §1

THP-1 [7] = test: Antiinflammatory activity in human THP-1 macrophages assessed as decrease in TNFalpha level incubated for 24 hrs in presence of […] by ELISA based qRT-PCR analysis; format: functional, cell-based
Method in brief: as §1

THP-1 [8] = test: Antiinflammatory activity in human THP-1 macrophages assessed as increase in IL-4 level incubated for 24 hrs by ELISA based qRT-PCR analysis; format: functional, cell-based
Method in brief: as §1

THP-1 [9] = test: Antiinflammatory activity in human THP-1 monocytes assessed as decrease in IL-6 level incubated for 24 hrs by ELISA based qRT-PCR analysis; format: functional, cell-based
Method in brief: as §1

[10] = Metal chelating activity assessed as Fe2+-compound complex formation incubated for 15 mins by Ferrozine based assay
Method in brief: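 FeSO₄ (25 µM) in water incubated with or without test compound (100 µM, DMSO) for 15 min at room temperature, 300 µL final. Ferrozine then added (1 mM final), shaken 15 min at room temperature. Absorbance of the ferrozine–Fe(II) magenta complex read at 562 nm; chelation seen as reduced complex formation.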

THP-1 [11] = test: Antiinflammatory activity in human THP-1 monocytes assessed as decrease in TNFalpha level incubated for 24 hrs by ELISA based qRT-PCR analysis; format: functional, cell-based
Method in brief: as §1

THP-1 [12] = test: Antiinflammatory activity in human THP-1 monocytes assessed as decrease in IL-6 level incubated for 24 hrs in presence of […] by ELISA based qRT-PCR analysis; format: functional, cell-based
Method in brief: as §1

[13] = target: T2, Fatty-acid amide hydrolase 1 (Homo sapiens, UniProt O00519); test: Inhibition of recombinant human FAAH using AMC-AA as substrate preincubated for 10 mins followed by substrate addition measured after 2 hrs by fluorometric assay
T2 sequence (O00519 whole entry): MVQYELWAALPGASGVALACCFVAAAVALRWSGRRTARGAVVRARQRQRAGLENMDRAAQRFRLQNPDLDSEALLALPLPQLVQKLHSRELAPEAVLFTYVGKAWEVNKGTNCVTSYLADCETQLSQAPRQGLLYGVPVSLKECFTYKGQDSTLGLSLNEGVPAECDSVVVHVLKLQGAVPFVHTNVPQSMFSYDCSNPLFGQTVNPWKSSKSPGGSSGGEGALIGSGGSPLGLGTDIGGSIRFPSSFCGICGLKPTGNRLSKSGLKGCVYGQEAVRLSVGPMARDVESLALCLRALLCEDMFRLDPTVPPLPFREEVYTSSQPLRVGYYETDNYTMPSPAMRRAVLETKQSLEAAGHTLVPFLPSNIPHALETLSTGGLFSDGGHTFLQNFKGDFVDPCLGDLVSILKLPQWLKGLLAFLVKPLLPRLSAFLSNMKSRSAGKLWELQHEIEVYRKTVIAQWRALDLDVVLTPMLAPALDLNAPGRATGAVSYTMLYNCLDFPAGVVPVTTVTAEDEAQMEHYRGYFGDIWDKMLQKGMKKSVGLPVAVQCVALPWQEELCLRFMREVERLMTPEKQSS
Method in brief: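 Human recombinant FAAH preincubated with inhibitor at various concentrations in Tris-HCl 125 mM, Na₂EDTA 1 mM, pH 9.0, 10 min at room temperature with shaking. AMC-AA substrate then added (1 µM final); fluorescence read every 30 s for 2 h at 37 °C (ex 340/em 450 nm). Percent inhibition from no-inhibitor controls and no-enzyme blanks; IC50 from at least three independent runs in triplicate.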

THP-1 [14] = test: Antiinflammatory activity in human THP-1 macrophages assessed as decrease in IFNgamma level incubated for 24 hrs by ELISA based qRT-PCR analysis; format: functional, cell-based
Method in brief: as §1

THP-1 [15] = test: Antiinflammatory activity in human THP-1 monocytes assessed as increase in IL-4 level incubated for 24 hrs by ELISA based qRT-PCR analysis; format: functional, cell-based
Method in brief: as §1

Cannabinoid receptor 1 [16] = target: T1, Cannabinoid receptor 1; test: […] human CB1 receptor in CHO cells incubated for 15 mins by plate reader analysis relative to control; format: cell-based
Method in brief: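 CHO-CB1 C3 cells (human CB1) were seeded at 8000 cells/well in medium with dialyzed FBS and preincubated 15 min at 37 °C. Compounds or the CP55940 control were added for 15 min at 37 °C, then forskolin 10 µM for 5 min. cAMP was read by HTRF after 1 h at room temperature (λex 320 nm, λem 620-665 nm).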

THP-1 [17] = test: Antiinflammatory activity in human THP-1 monocytes assessed as increase in IL-10 level incubated for 24 hrs by ELISA based qRT-PCR analysis; format: functional, cell-based
Method in brief: as §1

THP-1 [18] = test: Antiinflammatory activity in human THP-1 monocytes assessed as decrease in TNFalpha level incubated for 24 hrs in presence of […] by ELISA based qRT-PCR analysis; format: functional, cell-based
Method in brief: as §1

THP-1 [19] = test: Antiinflammatory activity in human THP-1 monocytes assessed as decrease in IL-1beta level incubated for 24 hrs in presence of […] by ELISA based qRT-PCR analysis; format: functional, cell-based
Method in brief: as §1

THP-1 [20] = test: Antiinflammatory activity in human THP-1 macrophages assessed as increase in IL-10 level incubated for 24 hrs by ELISA based qRT-PCR analysis; format: functional, cell-based
Method in brief: as §1

Row | Compound | EC50 (Cannabinoid receptor 1 [1]) | Emax (Cannabinoid receptor 2) | Activity (THP-1 [2]) | Activity (THP-1 [3]) | Activity (THP-1 [4]) | Activity (THP-1 [5]) | Activity (THP-1 [6]) | Activity (THP-1 [7]) | Activity (THP-1 [8]) | Activity (THP-1 [9]) | Activity [10] | Activity (THP-1 [11]) | Activity (THP-1 [12]) | IC50 [13] | Activity (THP-1 [14]) | Activity (THP-1 [15]) | Emax (Cannabinoid receptor 1 [16]) | Activity (THP-1 [17]) | Activity (THP-1 [18]) | Activity (THP-1 [19]) | other results
1 | CCCCCOc1ccccc1C(=O)NC12CC3CC(CC(C3)C1)C2 | 106 nM | 95.3% | inactive | Active | inactive | inactive | inactive | inactive | Active | inactive | Active | Active | inactive | 6200 nM | Active | Active | 100% | Active | inactive | inactive | Activity (THP-1 [20]): Active
2 | O=C(NC12CC3CC(CC(C3)C1)C2)c1ccccc1OCc1ccccc1 | 489 nM | 96.3% | inactive | Active | inactive | inactive | Active | inactive | Active | inactive | Active | Active | inactive | 4000 nM | Active | Active | 100% | Active | inactive | inactive | Activity (THP-1 [20]): Active
3 | O=C(NC12CC3CC(CC(C3)C1)C2)c1ccccc1OCC1CCCCC1 | 253 nM | 90.1% | inactive | Active | inactive | inactive | Active | inactive | Active | Active | Active | Active | inactive | 3400 nM | Active | Active | 75% | Active | inactive | inactive | Activity (THP-1 [20]): Active
